Experimental data taken from ChEMBL document CHEMBL3621132, “Discovery of diazepane amide DORAs and 2-SORAs enabled by exploration of isosteric quinazoline replacements” (Bioorg Med Chem Lett, 2015).
pIC50, pKi: −log10 of the molar value. Active and inactive are the calls of the source. The rule behind the calls is not given here.

Columns and labels:
Orexin receptor type 2 = molecular target: T1, Orexin receptor type 2 (Homo sapiens, UniProt O43614); test: Antagonist activity at human orexin 2 receptor expressed in CHO cells assessed as inhibition of orexin-A-induced intracellular calcium level after 60 mins by FLIPR assay; format: functional, cell-based
T1 sequence (O43614 whole entry): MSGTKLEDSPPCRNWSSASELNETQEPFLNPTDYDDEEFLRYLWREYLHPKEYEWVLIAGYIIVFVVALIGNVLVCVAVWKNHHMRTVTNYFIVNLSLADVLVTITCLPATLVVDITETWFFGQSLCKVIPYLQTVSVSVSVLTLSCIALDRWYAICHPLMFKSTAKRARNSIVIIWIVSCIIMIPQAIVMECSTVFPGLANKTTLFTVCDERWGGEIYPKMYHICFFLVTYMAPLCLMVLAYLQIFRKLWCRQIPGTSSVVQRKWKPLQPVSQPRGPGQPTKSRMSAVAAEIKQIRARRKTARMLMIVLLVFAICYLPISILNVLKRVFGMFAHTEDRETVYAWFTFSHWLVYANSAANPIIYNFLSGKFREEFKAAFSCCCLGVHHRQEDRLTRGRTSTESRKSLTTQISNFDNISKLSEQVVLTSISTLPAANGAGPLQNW

Homo sapiens = organism: Homo sapiens; test: Selectivity ratio of IC50 for human orexin 1 receptor Ile408-Val mutant to IC50 for human orexin 2 receptor
[1] = molecular target: Orexin receptor type 2 (Homo sapiens) (UniProt O43614); test: Antagonist activity at human orexin 2 receptor expressed in CHO cells assessed as inhibition of orexin-A-induced intracellular calcium level after 60 mins by FLIPR assay; conditions: 1 h
[2] = Clearance in dog at 0.125 mg/kg, iv; format: ADME, organism-based, Canis lupus familiaris; conditions: in vivo
How it was run: (§1)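 Intravenous PK in rat (2 mg/kg) and dog (0.125 or 0.5 mg/kg), vehicle 100% DMSO, n = 2. Clearance, Vdss and half-life were determined.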

[3] = molecular target: Orexin receptor type 1 (Homo sapiens) (UniProt O43613); test: Binding affinity to human orexin 1 receptor expressed in CHO cells after 3 hrs by radioligand binding assay
[4] = molecular target: Orexin receptor type 2 (Homo sapiens) (UniProt O43614); test: Binding affinity to human orexin 2 receptor expressed in CHO cells after 3 hrs by radioligand binding assay
[5] = Tmax in mouse at 300 mg/kg, po; format: ADME, organism-based; conditions: in vivo
How it was run: (§2)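 Mice were dosed orally at 300 mg/kg as the free base in 20% Vitamin E TPGS in water, during the active phase of the sleep study. Cmax and Tmax were taken from plasma.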

[6] = Cmax in mouse at 300 mg/kg, po; format: ADME, organism-based; parameters: dose 300 mg/kg, route oral; conditions: in vivo; how it was run: as §2
P-glycoprotein [7] = test: Permeability of the compound assessed as rat p-glycoprotein-mediated permeability ratio from basolateral to apical direction; format: ADME; conditions: not told
[8] = Tmax in dog at 3 mg/kg, po; format: ADME, organism-based, Canis lupus familiaris; conditions: in vivo
How it was run: (§3)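 Oral dosing in dogs at 3 mg/kg as the free base in 20% Vitamin E TPGS in water (n = 2). AUC, Tmax, Cmax and oral bioavailability were determined from plasma.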

[9] = AUC in dog at 3 mg/kg, po; format: ADME, organism-based, Canis lupus familiaris; conditions: in vivo
[10] = Plasma protein binding in rat; format: ADME, cell-free; conditions: read-out: PPB (converted)
[11] = Volume of distribution at steady state in dog at 0.5 mg/kg, iv; format: ADME, organism-based, Canis lupus familiaris; conditions: in vivo, read-out: Vdss; how it was run: as §1
[12] = Volume of distribution at steady state in rat at 2 mg/kg, iv; format: ADME, organism-based; conditions: in vivo, read-out: Vdss; how it was run: as §1
[13] = Clearance in rat at 2 mg/kg, iv; format: ADME, organism-based; conditions: in vivo; how it was run: as §1
[14] = Cmax in dog at 3 mg/kg, po; format: ADME, organism-based, Canis lupus familiaris; parameters: dose 3 mg/kg, route oral; conditions: in vivo; how it was run: as §3
[15] = Tmax in rat at 10 mg/kg, po; format: ADME, organism-based; conditions: in vivo
How it was run: (§4)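 Rats were dosed orally at 10 mg/kg in 100% PEG200 (n = 2), as the free base or the hydrochloride salt. AUC, Tmax, Cmax and bioavailability (F) were derived from plasma levels.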

[16] = Oral bioavailability in dog at 3 mg/kg; format: ADME, organism-based, Canis lupus familiaris; conditions: in vivo; how it was run: as §3
[17] = Apparent permeability of the compound assessed […] by cell based assay; format: physicochemical
[18] = Lipophilicity, log D of the compound by HPLC analysis; format: physicochemical
[19] = Oral bioavailability in rat at 10 mg/kg; format: ADME, organism-based; conditions: in vivo; how it was run: as §4
P-glycoprotein [20] = test: Permeability of the compound assessed as human p-glycoprotein-mediated permeability ratio from basolateral to apical direction; format: ADME; conditions: not told
[21] = Plasma protein binding in human; format: ADME, cell-free; conditions: read-out: PPB (converted)
[22] = Half life in dog at 0.5 mg/kg, iv; format: ADME, organism-based, Canis lupus familiaris; conditions: in vivo; how it was run: as §1
[23] = Clearance in dog at 0.5 mg/kg, iv; format: ADME, organism-based, Canis lupus familiaris; conditions: in vivo; how it was run: as §1
[24] = Plasma protein binding in dog; format: ADME, cell-free, Canis lupus familiaris; conditions: read-out: PPB (converted)
[25] = AUC in rat at 10 mg/kg, po; format: ADME, organism-based; conditions: in vivo
[26] = Cmax in rat at 10 mg/kg, po; format: ADME, organism-based; parameters: dose 10 mg/kg, route oral; conditions: in vivo; how it was run: as §4
[27] = Half life in rat at 2 mg/kg, iv; format: ADME, organism-based; conditions: in vivo; how it was run: as §1
Rattus norvegicus [28] = test: Anti-insomnia activity in rat sleep model assessed as increase in REM sleep at 30 mg/kg, po up to 2 hrs; format: functional, organism-based
[29] = Cmax in satellite rat sleep model at 30 mg/kg, po; format: ADME, organism-based; parameters: dose 30 mg/kg, route oral; conditions: in vivo
How it was run: (§5)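 Satellite rats from the sleep study were given 30 mg/kg orally as the free base in 20% Vitamin E TPGS in water (n = 3). Plasma AUC, Cmax and Tmax were measured over the sleep experiment.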

[30] = Tmax in satellite rat sleep model at 30 mg/kg, po; format: ADME, organism-based; conditions: in vivo; how it was run: as §5
Rattus norvegicus [31] = test: Anti-insomnia activity in rat sleep model assessed as reduction of active wake at 30 mg/kg, po up to 2 hrs; format: functional, organism-based
Rattus norvegicus [32] = organism: Rattus norvegicus; test: Ex vivo receptor occupancy at human OX2R expressed in transgenic rat at plasma concentration of 0.35 uM; format: functional
[33] = AUC in satellite rat sleep model at 30 mg/kg, po; format: ADME, organism-based; conditions: in vivo; how it was run: as §5
Rattus norvegicus [34] = test: Anti-insomnia activity in rat sleep model assessed as increase in slow wave at 30 mg/kg, po up to 2 hrs; format: functional, organism-based
Liver microsome [35] = test: Bioactivation of compound in rat liver microsomes assessed as AUC of GSH-adduct formation at 10 uM after 60 mins by HRMS analysis relative to labetalol; conditions: 1 h
Liver microsome [36] = test: Bioactivation of compound in human liver microsomes assessed as AUC of GSH-adduct formation at 10 uM after 60 mins by HRMS analysis relative to labetalol; conditions: 1 h

**Q.** With `COc1ncc(C(F)(F)F)c(N2CC[C@@H](C)N(C(=O)c3ccccc3-n3nccn3)CC2)n1` as the compound, how does the pIC50 (Orexin receptor type 2) read?
**A.** Its pIC50 is 6.61.

**Q.** And the Ratio IC50 (Homo sapiens)?
**A.** The Ratio IC50 was 7.

**Q.** With `Cc1ccc(-n2nccn2)c(C(=O)N2CCN(c3ncc(Cl)c(C)n3)CC[C@H]2C)c1` as the compound, how does the pIC50 (Orexin receptor type 2) read?
**A.** The pIC50 was 7.70.

**Q.** What about the pIC50 [1] of the same compound?
**A.** The pIC50 was 7.70.

**Q.** And the clearance [2]?
**A.** The clearance was 9 mL/min/kg.

**Q.** And the pKi [3]?
**A.** Its pKi is 8.21.

**Q.** With `Cc1ccc(-n2nccn2)c(C(=O)N2CCN(c3ncc(C)c(Cl)n3)CC[C@H]2C)c1` as the compound, how does the pIC50 (Orexin receptor type 2) read?
**A.** Its pIC50 is 7.55.

**Q.** And the pIC50 [1]?
**A.** Its pIC50 is 7.55.

**Q.** And the clearance [2]?
**A.** Its clearance is 8 mL/min/kg.

**Q.** And the pKi [3]?
**A.** The pKi was 8.41.

**Q.** What about the pKi [4] of the same compound?
**A.** Its pKi is 9.40.

**Q.** Which results are given for `Cc1ncc(Cl)c(N2CC[C@@H](C)N(C(=O)c3ccccc3-n3nccn3)CC2)n1`?
**A.** Tmax [5]: 60 min; Cmax [6]: 18000 nM; efflux ratio (P-glycoprotein [7]): 1.5; pIC50 (Orexin receptor type 2): 7.32; Tmax [8]: 24 min; AUC [9]: 1.8 µM·h; fraction unbound [10]: 0.12; Vd [11]: 0.8 L/kg; Vd [12]: 7 L/kg; clearance [13]: 118 mL/min/kg; Cmax [14]: 1300 nM; Tmax [15]: 24 min; bioavailability [16]: 19%; Papp [17]: 34 ×10⁻⁶ cm/s; logD [18]: 2.8; bioavailability [19]: 35%; efflux ratio (P-glycoprotein [20]): 0.7; fraction unbound [21]: 0.05; pKi [3]: 5.74; half-life [22]: 54 min; clearance [23]: 15 mL/min/kg; fraction unbound [24]: 0.05; pKi [4]: 8.44; AUC [25]: 1.2 µM·h; Cmax [26]: 900 nM; half-life [27]: 192 min

**Q.** Which Activity (Rattus norvegicus [28]) does the source give for `C[C@@H]1CCN(c2ncc3cc(F)ccc3n2)CCN1C(=O)c1ccccc1-n1nccn1` here?
**A.** The Activity was “Active”.

**Q.** What about the Cmax [29] of the same compound?
**A.** Its Cmax is 2000 nM.

**Q.** What about the Tmax [30] of the same compound?
**A.** The Tmax was 78 min.

**Q.** And the clearance [2]?
**A.** Its clearance is 3 mL/min/kg.

**Q.** And the Activity (Rattus norvegicus [31])?
**A.** The Activity was “Active”.

**Q.** What about the Activity (Rattus norvegicus [32]) of the same compound?
**A.** The Activity was 90%.

**Q.** What about the AUC [33] of the same compound?
**A.** The AUC was 4.5 µM·h.

**Q.** What about the Activity (Rattus norvegicus [34]) of the same compound?
**A.** Its Activity is “Active”.

**Q.** What does the source list for `Cc1ccc(-n2nccn2)c(C(=O)N2CCN(c3nc4cc(Cl)ccc4o3)CC[C@H]2C)c1` [SUVOREXANT]?
**A.** Activity (Liver microsome [35]): > 95%; Activity (Liver microsome [36]): > 95%

**Q.** With `COc1nc(N2CC[C@@H](C)N(C(=O)c3cc(C)ccc3-n3nccn3)CC2)ncc1C` as the compound, how does the pIC50 (Orexin receptor type 2) read?
**A.** The pIC50 was 7.51.

**Q.** What about the pIC50 [1] of the same compound?
**A.** Its pIC50 is 7.51.

**Q.** What about the pKi [3] of the same compound?
**A.** Its pKi is 7.85.

**Q.** What about the pKi [4] of the same compound?
**A.** Its pKi is 9.22.

**Q.** With `C[C@@H]1CCN(c2ncc(C(F)(F)F)c(Cl)n2)CCN1C(=O)c1ccccc1-n1nccn1` as the compound, how does the pIC50 (Orexin receptor type 2) read?
**A.** Its pIC50 is 7.06.

**Q.** And the pIC50 [1]?
**A.** Its pIC50 is 7.06.

**Q.** And the pKi [3]?
**A.** The pKi was 8.29.

**Q.** What does the source list for `C[C@@H]1CCN(c2nc(Cl)ncc2C(F)(F)F)CCN1C(=O)c1ccccc1-n1nccn1`?
**A.** pIC50 (Orexin receptor type 2): 7.14; pIC50 [1]: 7.14; pKi [3]: 5.96
